Reference: ChEMBL document CHEMBL1131930, “Synthetic [5,5] trans-fused indane lactones as inhibitors of thrombin” (Bioorg Med Chem Lett, 1999)

System: not listed separately
Test: Activated partial thromboplastin time (APTT) 2x control using human plasma
Type: functional
Procedure, shortened: (§1)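 Human plasma clotting; test compound added with a preincubation step before APTT measurement. The value is the compound concentration required to double the activated partial thromboplastin time. Lines with no significant effect were tested up to 100 µM.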

| SMILES | APTT |
| --- | --- |
| N=C(N)CCCCC1C(=O)O[C@H]2Cc3cc(-c4ccccc4)ccc3[C@H]12 (some centres undefined) | 50 µM |
| N=C(N)CCCCC1C(=O)O[C@H]2Cc3ccc(-c4ccc(O)cc4)cc3[C@H]12 (some centres undefined) | 42 µM |
| N=C(N)CCCCC1C(=O)O[C@H]2Cc3ccc(-c4cccc(-c5ccccc5)c4)cc3[C@H]12 (some centres undefined) | 85 µM |
| N=C(N)CCCCC1C(=O)O[C@H]2Cc3ccc(-c4ccccc4)cc3[C@H]12 (some centres undefined) | 60 µM |
| NC(N)=NCCC[C@H](NC(=O)[C@@H]1CCCN1C(=O)[C@H](N)Cc1ccccc1)C(=O)CCl | 1.8 µM |
| N=C(N)CCCCC1C(=O)O[C@H]2Cc3cc(-c4ccc(O)cc4)ccc3[C@H]12 (some centres undefined) | 27 µM |
| N=C(N)CCCCC1C(=O)O[C@H]2Cc3ccccc3[C@H]12 (some centres undefined) | 100 µM |
| COc1cccc(-c2ccc3c(c2)C[C@@H]2OC(=O)C(CCCCC(=N)N)[C@@H]32)c1 (some centres undefined) | 25 µM |
| CCN(CC)C(=O)c1cccc(-c2ccc3c(c2)[C@@H]2C(CCCCC(=N)N)C(=O)O[C@H]2C3)c1 (some centres undefined) | 40 µM |
| CCN(CC)C(=O)c1cccc(-c2ccc3c(c2)C[C@@H]2OC(=O)C(CCCCC(=N)N)[C@@H]32)c1 (some centres undefined) | 4 µM |

Molecular target: Serine protease 1 (Homo sapiens) (UniProt P07477)
Test: Inhibitory activity against protease trypsin was determined

Serine protease 1 (Homo sapiens), sequence (P07477 whole entry): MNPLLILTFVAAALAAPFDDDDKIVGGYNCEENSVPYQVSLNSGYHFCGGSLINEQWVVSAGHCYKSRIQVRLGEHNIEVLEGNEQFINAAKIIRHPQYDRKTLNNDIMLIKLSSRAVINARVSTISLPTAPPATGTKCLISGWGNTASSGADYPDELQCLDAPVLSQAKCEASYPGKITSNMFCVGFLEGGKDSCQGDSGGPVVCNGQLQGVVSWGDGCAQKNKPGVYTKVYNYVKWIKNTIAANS

| SMILES | K obs / 1 |
| --- | --- |
| N=C(N)CCCCC1C(=O)O[C@H]2Cc3cc(-c4ccccc4)ccc3[C@H]12 (some centres undefined) | 20000 M⁻¹ s⁻¹ |
| N=C(N)CCCCC1C(=O)O[C@H]2Cc3ccc(-c4cccc(-c5ccccc5)c4)cc3[C@H]12 (some centres undefined) | 110000 M⁻¹ s⁻¹ |
| COc1cccc(-c2ccc3c(c2)C[C@@H]2OC(=O)C(CCCCC(=N)N)[C@@H]32)c1 (some centres undefined) | 36000 M⁻¹ s⁻¹ |
| CCN(CC)C(=O)c1cccc(-c2ccc3c(c2)[C@@H]2C(CCCCC(=N)N)C(=O)O[C@H]2C3)c1 (some centres undefined) | 200000 M⁻¹ s⁻¹ |
| CCN(CC)C(=O)c1cccc(-c2ccc3c(c2)C[C@@H]2OC(=O)C(CCCCC(=N)N)[C@@H]32)c1 (some centres undefined) | 220000 M⁻¹ s⁻¹ |

System: not listed separately
Test: Selectivity was determined

| SMILES | Selectivity |
| --- | --- |
| N=C(N)CCCCC1C(=O)O[C@H]2Cc3cc(-c4ccccc4)ccc3[C@H]12 (some centres undefined) | 2.4 |
| N=C(N)CCCCC1C(=O)O[C@H]2Cc3ccc(-c4cccc(-c5ccccc5)c4)cc3[C@H]12 (some centres undefined) | 35 |
| COc1cccc(-c2ccc3c(c2)C[C@@H]2OC(=O)C(CCCCC(=N)N)[C@@H]32)c1 (some centres undefined) | 2.7 |
| CCN(CC)C(=O)c1cccc(-c2ccc3c(c2)[C@@H]2C(CCCCC(=N)N)C(=O)O[C@H]2C3)c1 (some centres undefined) | 55 |
| CCN(CC)C(=O)c1cccc(-c2ccc3c(c2)C[C@@H]2OC(=O)C(CCCCC(=N)N)[C@@H]32)c1 (some centres undefined) | 1.9 |

Molecular target: T1, Prothrombin (Homo sapiens, UniProt P00734)
Test: Inhibitory activity against human thrombin was determined

| SMILES | IC50 |
| --- | --- |
| COc1cccc(-c2ccc3c(c2)C[C@@H]2OC(=O)C(C)(CCCCC(=N)N)[C@@H]32)c1 (some centres undefined) | 1.8 µM |
| N=C(N)CCCCC1C(=O)O[C@H]2Cc3ccc(-c4ccc(O)cc4)cc3[C@H]12 (some centres undefined) | 0.009 µM |
| CNC(=N)CCCC[C@H]1C(=O)O[C@H]2Cc3ccc(-c4ccc(O)cc4)cc3[C@@H]21 | 1.6 µM |
| N=C(N)CCC[C@H]1C(=O)O[C@H]2Cc3ccccc3[C@@H]21 | 0.6 µM |
| N=C(N)CCCCC1C(=O)O[C@H]2Cc3ccccc3[C@H]12 (some centres undefined) | 0.077 µM |

Molecular target: T1, Prothrombin

| SMILES | K obs / 1 |
| --- | --- |
| N=C(N)CCCCC1C(=O)O[C@H]2Cc3cc(-c4ccccc4)ccc3[C@H]12 (some centres undefined) | 48000 M⁻¹ s⁻¹ |
| N=C(N)CCCCC1C(=O)O[C@H]2Cc3ccc(-c4ccc(O)cc4)cc3[C@H]12 (some centres undefined) | 270000 M⁻¹ s⁻¹ |
| N=C(N)CCCCC1C(=O)O[C@H]2Cc3ccc(-c4cccc(-c5ccccc5)c4)cc3[C@H]12 (some centres undefined) | 3.8e+06 M⁻¹ s⁻¹ |
| N=C(N)CCCCC1C(=O)O[C@H]2Cc3ccc(-c4ccccc4)cc3[C@H]12 (some centres undefined) | 490000 M⁻¹ s⁻¹ |
| NC(N)=NCCC[C@H](NC(=O)[C@H]1CCCN1C(=O)[C@H](N)Cc1ccccc1)C(=O)CCl | 1.6e+07 M⁻¹ s⁻¹ |
| N=C(N)CCCCC1C(=O)O[C@H]2Cc3cc(-c4ccc(O)cc4)ccc3[C@H]12 (some centres undefined) | 33000 M⁻¹ s⁻¹ |
| N=C(N)CCCCC1C(=O)O[C@H]2Cc3ccccc3[C@H]12 (some centres undefined) | 4200 M⁻¹ s⁻¹ |
| COc1cccc(-c2ccc3c(c2)C[C@@H]2OC(=O)C(CCCCC(=N)N)[C@@H]32)c1 (some centres undefined) | 96000 M⁻¹ s⁻¹ |
| N=C(N)CCCCC1C(=O)O[C@H]2Cc3cc(-c4cccc(-c5ccccc5)c4)ccc3[C@H]12 (some centres undefined) | 160000 M⁻¹ s⁻¹ |
| CCN(CC)C(=O)c1cccc(-c2ccc3c(c2)[C@@H]2C(CCCCC(=N)N)C(=O)O[C@H]2C3)c1 (some centres undefined) | 1.1e+07 M⁻¹ s⁻¹ |
| CCN(CC)C(=O)c1cccc(-c2ccc3c(c2)C[C@@H]2OC(=O)C(CCCCC(=N)N)[C@@H]32)c1 (some centres undefined) | 420000 M⁻¹ s⁻¹ |

Species on record: Homo sapiens
Test: Activated partial thromboplastin time (APTT) 2x control using human plasma; NE=no significant effect at 100 uM
Type: functional, cell-free
Procedure, shortened: as §1

| SMILES | APTT |
| --- | --- |
| COc1cccc(-c2ccc3c(c2)C[C@@H]2OC(=O)C(C)(CCCCC(=N)N)[C@@H]32)c1 (some centres undefined) | No effect |
| C/N=C(/N)CCCC[C@H]1C(=O)O[C@H]2Cc3ccc(-c4ccc(O)cc4)cc3[C@@H]21 | No effect |
| N=C(N)CCCCC1C(=O)O[C@H]2Cc3cc(-c4cccc(-c5ccccc5)c4)ccc3[C@H]12 (some centres undefined) | No effect |
